The record followed here is ChEMBL document CHEMBL1139876, “Synthesis and study of L-dopa-glutathione codrugs as new anti-Parkinson agents with free radical scavenging properties” (J Med Chem, 2007).

Data set [1] relates to Rattus norvegicus. Put plainly: Anxiolytic effect in Wistar rat assessed as […] in entries and time spent in open field center at 184.79 mg/kg, po after 1.5 hrs. On the set-up: dose 184.79 mg/kg. In kind it is functional, organism-based.
Data set [2] deals with Rattus norvegicus. In words: Antioxidant activity assessed as decrease in SOD activity in Wistar rat plasma at 184.79 mg/kg, po after 1.5 hrs. The class given is functional. The gist of the method: (§1)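 Rats dosed by oral gavage; plasma SOD and GPx activities measured 1.5 h after administration, expressed as units/(g Hb). Mean ± SE of five experiments; P < 0.05 vs L-dopa-treated group.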

Data set [3] is described as follows: Plasma concentration in Wistar rat at 65.46 mg/kg, po after 2 hrs. In kind it is ADME, organism-based. On the set-up: dose 65.46 mg/kg, route oral. The gist of the method: (§2)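 Plasma L-dopa concentration–time profile in rats after oral administration, with sampling up to 8 h. Mean ± SE; each experiment in triplicate.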
A short description of data set [4]: Pro-oxidant effect on Fe(2+)/H2O2-induced deoxyribose degradation relative to control. In kind it is functional. In short, it runs like this:
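Deoxyribose degradation induced by Fe(II)/H2O2 in a medium of deoxyribose, phosphate buffer, EDTA and H2O2 with no enzymatic activity. Compounds tested from 1 to 50 µM.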

In data set [5] the test system is Rattus norvegicus. In words: Antioxidant activity assessed as increase in glutathione peroxidase activity in Wistar rat plasma at 184.79 mg/kg, po after 1.5 hrs. The class given is functional. In short, it runs like this:
as §1

Data set [6] in a line: Chemical stability assessed as half life of hydrolysis in 0.02 M sodium acetate buffer at pH 5.0. In kind it is physicochemical. In short, it runs like this:
(§3)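 Chemical hydrolysis at 37 °C at pH 1.3, 5.0 and 7.4. Codrug concentration followed over time; Kobs and t1/2 taken by regression from slopes of semilogarithmic concentration–time plots. Means of three experiments ± SD.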

The nature of data set [7]: Solubility in 0.02 M sodium acetate buffer at pH 5.0. The class given is physicochemical. The gist of the method:
(§4)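 Solubility in water and in buffers at pH 1.3, 5.0 and 7.4, determined by HPLC-UV peak areas correlated with known concentrations. Means of three experiments ± SD.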

Data set [8] can be described thus: Chemical stability assessed as half life of hydrolysis in 0.02 M hydrochloric acid buffer at pH 1.3. The class given is physicochemical. The gist of the method: as §3
Data set [9] can be described thus: Solubility in water. The class given is physicochemical. The gist of the method: as §4
The nature of data set [10]: Chemical stability assessed as half life of hydrolysis in 0.02 M phosphate buffer at pH 7.4. The class given is physicochemical. The gist of the method: as §3
Data set [11] in a line: Partition coefficient, log P at pH 7.4 by saturation shake flask method. The class given is physicochemical. Conditions: octanol/water. The gist of the method:
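log P measured by saturation shake-flask in n-octanol/phosphate buffer, pH 7.4. Concentrations in each layer quantified by C18 reverse-phase HPLC-UV against known standards. Means of three experiments ± SD.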

A short description of data set [12]: Solubility in 0.02 M phosphate buffer at pH 7.4. In kind it is physicochemical. In short, it runs like this:
as §4

Data set [13] can be described thus: Solubility in 0.02 M hydrochloric acid buffer at pH 1.3. The class given is physicochemical. The gist of the method:
as §4

For another data set, the species on record is Homo sapiens. Put plainly: Stability in human plasma assessed as half life of hydrolysis.
A short description of data set [14]: Stability in rat plasma assessed as half life of hydrolysis. In kind it is ADME, cell-free. The gist of the method: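 Enzymatic hydrolysis at 37 °C in 80% human or rat plasma containing 20% 0.02 M phosphate buffer, pH 7.4, monitoring release of L-dopa. Fitted to first-order kinetics to give Kobs and t1/2. Means of three experiments ± SD.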
Data set [15] concerns Rattus norvegicus. In words: Induction of sustained release of dopamine levels in Wistar rat striatum at 184.79 mg/kg, po after 12 hrs. In kind it is functional. The gist of the method: (§5)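 Oral dosing to rats at doses equimolar to L-dopa. Striatal L-dopa and dopamine measured over time by HPLC with electrochemical detection. Mean ± SE; each experiment in triplicate.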
Data set [16] relates to Rattus norvegicus. Put plainly: Induction of sustained release of […] levels in Wistar rat striatum at 184.79 mg/kg, po after 12 hrs. The class given is functional. The gist of the method: as §5
For data set [17], the system named is Rattus norvegicus. In words: Prolongation of plasma […] levels in Wistar rat at 184.79 mg/kg, po after 2 hrs. The class given is functional. The gist of the method: as §2

The structures appear in SMILES notation. Converted amounts (≈) assume the structure as drawn. The source made the active and inactive calls. The rule behind the calls is not given here.

Regarding `COC(=O)[C@H](CCC(=O)N[C@@H](CS)C(=O)NCC(=O)N[C@H](Cc1ccc(O)c(O)c1)C(=O)OC)NC(C)=O`, in the data set with Rattus norvegicus [1], the result was Active.

Regarding `N[C@@H](Cc1ccc(O)c(O)c1)C(=O)O` [LEVODOPA], the Activity in the data set on Rattus norvegicus [2] was 203.4 U/g.Hb; in [4] it was “Dose-dependent effect”; in the data set on Rattus norvegicus [5] it was 795.6 U/g. Also, the concentration at 2 h in [3] amounted to 83 µg/mL.

A word on the half-life: it is how long it takes for the measured level to halve. A word on the solubility: it is the dissolved amount per volume that the medium holds. A high value points to much dissolved substance. For orientation: logD means the decadic logarithm of the distribution of all forms, ionised or not, between an organic phase and buffer at a given pH. For `N[C@H](Cc1ccc(O)c(O)c1)C(=O)N[C@@H](CCC(=O)N[C@@H](CS)C(=O)NCC(=O)O)C(=O)O`, the half-life is 80.1 h in [6]; 40.4 h in [8]; 23.2 h in [10]; 0.222 h in the data set filed under Homo sapiens; 4.1 min in data set [14]. Moreover, the solubility was 690 µg/mL (≈ 1.42 mM) in data set [7], 320 µg/mL (≈ 0.658 mM) in [9], 460 µg/mL (≈ 0.946 mM) in data set [12] and 550 µg/mL (≈ 1.13 mM) in data set [13]. This compound displayed a logD in data set [11] of 0.8.

In the case of `COC(=O)[C@H](CCC(=O)N[C@@H](CS)C(=O)NCC(=O)N[C@@H](Cc1ccc(O)c(O)c1)C(=O)OC)NC(C)=O` [listing 1 of 2 here], the half-life in [6] was 40.8 h; in data set [8], 20.1 h; in data set [10], 7.22 h; in the data set listed under Homo sapiens it was 0.0533 h. Besides, the solubility was found to be 25500 µg/mL (≈ 45.8 mM) in [7], 27000 µg/mL (≈ 48.6 mM) in data set [9], 25600 µg/mL (≈ 46.1 mM) in data set [12] and 35100 µg/mL (≈ 63.1 mM) in data set [13]. Moreover, the logD in data set [11] stood at 0.89.

For the compound `COC(=O)[C@H](CCC(=O)N[C@@H](CS)C(=O)NCC(=O)N[C@@H](Cc1ccc(O)c(O)c1)C(=O)OC)NC(C)=O` [listing 2 of 2 here], the Activity with Rattus norvegicus [2] was determined as 174.86 U/g.Hb; with Rattus norvegicus [5], 847.78 U/g.Hb; in the data set on Rattus norvegicus [15], 40 pmol/kg; in the data set on Rattus norvegicus [16] it was 40 pmol/mg; in the data set on Rattus norvegicus [17] it was 105 µg/mL.

For the compound `N[C@@H](CCC(=O)N[C@@H](CS)C(=O)NCC(=O)N[C@H](Cc1ccc(O)c(O)c1)C(=O)O)C(=O)O`, the result in data set [4] was inactive.

In the case of `N[C@@H](CCC(=O)N[C@@H](CS)C(=O)NCC(=O)N[C@@H](Cc1ccc(O)c(O)c1)C(=O)O)C(=O)O`, the half-life in data set [6] is 57.3 h; in [8], 28.1 h; in data set [10], 12.2 h; in the data set filed under Homo sapiens, 0.252 h; in data set [14], 2.7 min. The solubility is 1670 µg/mL (≈ 3.43 mM) in data set [7], 1800 µg/mL (≈ 3.7 mM) in data set [9], 1930 µg/mL (≈ 3.97 mM) in [12] and 2150 µg/mL (≈ 4.42 mM) in data set [13]. In addition, in [11], the logD is 0.75.

Turning to `COC(=O)CNC(=O)[C@H](CS)NC(=O)CC[C@H](NC(=O)[C@@H](Cc1ccc(O)c(O)c1)NC(C)=O)C(=O)OC`, the half-life in data set [6] is 69.3 h; in [8], 31 h; in [10], 15.1 h; in the data set listed under Homo sapiens, 0.0783 h; in data set [14] it was 1.9 min. In addition, the Activity in the data set on Rattus norvegicus [2] is 200.59 U/g; with Rattus norvegicus [5], 821 U/g.Hb; in the data set on Rattus norvegicus [15], 40 pmol/kg; with Rattus norvegicus [16], 40 pmol/mg; in the data set on Rattus norvegicus [17] it was 85 µg/mL. Besides, the solubility was 3840 µg/mL (≈ 6.9 mM) in data set [7], 7890 µg/mL (≈ 14.2 mM) in [9], 3990 µg/mL (≈ 7.17 mM) in [12] and 2740 µg/mL (≈ 4.92 mM) in data set [13]. Moreover, the logD in data set [11] came to 0.94. For the same compound, the outcome in the data set on Rattus norvegicus [1] was Active.
